Test results reported in ChEMBL document CHEMBL4038313, “Expanding the Antiviral Spectrum of 3-Fluoro-2-(phosphonomethoxy)propyl Acyclic Nucleoside Phosphonates: Diamyl Aspartate Amidate Prodrugs” (J Med Chem, 2017).

Key:
[1] = Selectivity index, ratio of CC50 for human PHA-stimulated PBMCs to IC50 for CCR5 tropic HIV1 BaL infected in human PHA-stimulated PBMC
[2] = test system: Human immunodeficiency virus 1; assay: (§1) Antiviral activity against CXCR4-tropic HIV-1 NL4-3 infected in human PHA-stimulated PBMC assessed as inhibition of viral replication by measuring reduction in p24 antigen production preincubated with cells for 30 mins followed by viral infection measured on day 10 post infection in presence of IL-2 by ELISA; format: functional; details: Human immunodeficiency virus 1, NL4-3
Procedure, shortened: (§2)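 PBMCs stimulated with 2 μg/mL PHA for 3 days at 37 °C, then 5 × 10^5 cells/ml preincubated 30 min at 37 °C with serial compound dilutions plus 2 ng/mL IL-2. Infected with 1500 pg/well HIV-1 BaL or 500 pg/well other isolates. IL-2 re-added on days 3 and 6. Supernatant p24 Ag measured by ELISA at day 10. EC50 is 50% inhibition of replication.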

[3] = Cytotoxicity against human PHA-stimulated PBMC assessed as cell viability by tetrazolium dye assay; format: cell-based
[4] = test system: Human immunodeficiency virus 1; assay: as §1, with “CCR5 tropic HIV1 BaL” for “CXCR4-tropic HIV-1 NL4-3”; format: functional; details: Human immunodeficiency virus 1, BaL; procedure, shortened: as §2
[5] = Selectivity index, ratio of CC50 for human PHA-stimulated PBMC to IC50 for CXCR4-tropic HIV-1 NL4-3 infected in human PHA-stimulated PBMC
[6] = Selectivity index, ratio of CC50 for human TZM-bl cells to EC50 for CXCR4-tropic HIV-1 NL4-3 infected in human TZM-bl cells; format: toxicity, cell-based; details: read-out: Ratio CC50/EC50
Human betaherpesvirus 5 [7] = assay: Antiviral activity against Human cytomegalovirus AD169 infected in HEL cells assessed as inhibition of virus-induced cytopathic effect; format: functional, cell-based; details: Human betaherpesvirus 5, AD169, HEL
Procedure, shortened: (§3)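 HEL fibroblast monolayers inoculated with 100 CCID50 HCMV (AD-169, Davis) or 20 PFU VZV (TK+ Oka, TK− 07-1). Adsorbed 1–2 h, inoculum removed, then incubated with compound dilutions. HCMV cytopathicity or VZV plaques scored once untreated infected controls reached completion. EC50 is 50% reduction. SI is CC50/EC50, and the potency ratio is the ratio of EC50s.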

Hepatitis B virus = assay: Antiviral activity against HBV ayw1 infected in human HepG2(2.2.15) cells assessed as reduction in viral replication by measuring extracellular viral DNA copy number after 6 days by real-time qPCR method; format: functional, cell-based; details: ayw1, HepG2 2.2.15, 144 h
Procedure, shortened: (§4)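 HepG2.2.15 cells (two copies of HBV ayw1 genome), 1.5 × 10^4/well in DMEM with 2% FBS and 380 μg/mL G418. After 16–24 h, compound added in triplicate, medium with compound renewed at day 3. Supernatant collected at day 6, Pronase-treated, and extracellular HBV DNA measured by TaqMan qPCR (precore/core) against an HBV DNA standard curve. EC50/EC90 derived; CC50 by MTS uptake.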

[8] = Cytotoxic activity against HEL cells assessed as alteration of cell morphology after 3 days by microscopic method; format: cell-based; details: human
Procedure, shortened: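 HEL cells with compound; MCC is the lowest concentration giving microscopically detectable alteration of cell morphology.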

[9] = Selectivity index, ratio of CC50 for HepG2.2.15 cells to EC50 for HBV ayw1 infected in human HepG2(2.2.15) cells assessed as reduction in viral replication by measuring extracellular viral DNA copy; procedure, shortened: as §4
[10] = Selectivity index, ratio of CC50 for human TZM-bl cells to EC50 for CCR5 tropic HIV1 BaL infected in human TZM-bl cells; format: toxicity, cell-based; details: read-out: Ratio CC50/EC50
[11] = test system: Human immunodeficiency virus 1; assay: Antiviral activity against CCR5 tropic HIV1 BaL infected in human TZM-bl cells assessed as inhibition of virus-induced cytopathic effect preincubated with cells for 30 mins followed by viral infection measured after 48 hrs in presence of p-24 HIV-1 Ag by luciferase reporter gene assay; format: functional, cell-based; details: Human immunodeficiency virus 1, BaL
Procedure, shortened: (§5)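 TZM-bl cells, 1 × 10^4 per well in DMEM with 10% FBS and 10 mM […], incubated 30 min at 37 °C with compound. Then HIV-1 NL4.3 (X4) or BaL (R5) added at 100 pg p24 Ag per well. After 48 h, cells lysed with luciferase substrate. Tat-induced luminescence read after 10 min dark incubation as a measure of replication.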

Human alphaherpesvirus 3 [12] = assay: Antiviral activity against thymidine kinase expressing Varicella-Zoster virus Oka strain assessed as inhibition of plaque formation; format: functional; details: Human alphaherpesvirus 3, strain Oka vaccine; procedure, shortened: as §3
Human alphaherpesvirus 3 [13] = assay: Antiviral activity against thymidine kinase deficient Varicella-Zoster virus 07-1 infected in HEL cells assessed as inhibition of plaque formation; format: functional, cell-based; details: Human alphaherpesvirus 3, 07-1, HEL; procedure, shortened: as §3
[14] = test system: Human immunodeficiency virus 1; assay: Antiviral activity against CXCR4-tropic HIV-1 NL4-3 infected in human TZM-bl cells assessed as inhibition of virus-induced cytopathic effect preincubated with cells for 30 mins followed by viral infection measured after 48 hrs in presence of p-24 HIV-1 Ag by luciferase reporter gene assay; format: functional, cell-based; details: Human immunodeficiency virus 1, NL4-3, TZM-bl; procedure, shortened: as §5
[15] = Cytotoxicity against human HepG2.2.15 cells assessed as cell viability by tetrazolium dye uptake assay; format: cell-based, HepG2 2.2.15
Procedure, shortened: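 HepG2.2.15 cells (two integrated copies of HBV ayw1 genome) were seeded at 1.5 × 10^4 cells/well in DMEM with 2% FBS, 380 μg/mL G418, glutamine, antibiotics and nonessential amino acids. After 16−24 h, medium with various compound concentrations was added in triplicate and renewed on day 3. After 6 days of treatment, viability was read by MTS uptake and CC50 was calculated.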

[16] = Cytotoxicity against human TZM-bl cells assessed as cell viability by tetrazolium dye assay; format: cell-based
Human betaherpesvirus 5 [17] = assay: Antiviral activity against HCMV Davis strain infected in HEL cells assessed as inhibition of virus-induced cytopathic effect; format: functional, cell-based; details: Human betaherpesvirus 5, Davis; procedure, shortened: as §3
[18] = Cytotoxic activity against HEL cells assessed as reduction in cell proliferation after 3 days by coulter counting method; format: cell-based; details: human
Procedure, shortened: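 HEL cells seeded at 5 × 10^3/well, grown 24 h, then given compound for 3 days at 37 °C. Cell number counted by Coulter counter. CC50 is 50% reduction of proliferation relative to untreated controls, read from graphic plots.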

Compound | Ratio CC50/IC50 [1] | IC50 [2] | CC50 [3] | IC50 [4] | Ratio CC50/IC50 [5] | selectivity ratio [6] | EC50 (Human betaherpesvirus 5 [7]) | EC50 (Hepatitis B virus) | EC90 (Hepatitis B virus) | MCC at 72 h [8] | Ratio CC50/EC50 [9] | selectivity ratio [10] | EC50 [11] | EC50 (Human alphaherpesvirus 3 [12]) | EC50 (Human alphaherpesvirus 3 [13]) | EC50 [14] | CC50 [15] | CC50 [16] | EC50 (Human betaherpesvirus 5 [17]) | CC50 at 72 h [18]
CC(C)OC(=O)[C@H](C)N[P@](=O)(CO[C@H](C)Cn1cnc2c(N)ncnc21)Oc1ccccc1 [TENOFOVIR ALAFENAMIDE] | 132 | 0.001 µM | 1.32 µM | 0.01 µM | 1320 | – | – | – | – | – | – | – | – | – | – | – | – | – | – | –
CCCCCOC(=O)C[C@H](NP(=O)(CO[C@@H](CF)Cn1ccc(N)nc1=O)Oc1ccccc1)C(=O)OCCCCC (stereo partly drawn) | – | – | – | – | – | < 1 | > 32.6 µM | 28 µM | 91.5 µM | 32.6 µM | 1 | < 1 | > 54.2 µM | > 32.6 µM | > 32.6 µM | > 54.2 µM | 33.5 µM | 54.2 µM | > 32.6 µM | –
Nc1nc(O)c2ncn(C[C@@H](CF)OCP(=O)(O)O)c2n1 | 32 | 0.28 µM | 36.4 µM | 1.14 µM | 130 | > 21 | 127 µM | 0.59 µM | 42.7 µM | > 311 µM | >169 | > 26 | 3.79 µM | 15.5 µM | 12.5 µM | 4.81 µM | > 100 µM | > 100 µM | 57 µM | 65.4 µM
Cc1cn(C[C@@H](CF)OCP(=O)(O)O)c(=O)[nH]c1=O | – | – | – | – | – | > 2 | > 338 µM | > 100 µM | > 100 µM | > 338 µM | 1 | 1 | > 100 µM | > 338 µM | 338 µM | 56.8 µM | > 100 µM | > 100 µM | > 338 µM | –
Nc1ccn(C[C@@H](CO)OCP(=O)(O)O)c(=O)n1 [CIDOFOVIR] | – | – | – | – | – | – | 2.49 µM | – | – | > 358 µM | – | – | – | – | – | – | – | – | 3.74 µM | > 358 µM
CCCCCOC(=O)C[C@H](NP(=O)(CO[C@@H](CF)Cn1cnc2c(N)ncnc21)Oc1ccccc1)C(=O)OCCCCC (stereo partly drawn) | 109 | 0.026 µM | 36.1 µM | 0.33 µM | >1388 | 269 | > 31.4 µM | 1.06 µM | 16.9 µM | 157 µM | 31 | 342 | 0.11 µM | 3.81 µM | 8.24 µM | 0.14 µM | 33 µM | 37.6 µM | > 31.4 µM | 7.47 µM
Nc1nc(O)c2ncn(C[C@H](CF)OCP(=O)(O)O)c2n1 | 14.5 | 1.42 µM | 93.1 µM | 6.41 µM | 66 | > 22 | 139 µM | 0.49 µM | 82.5 µM | > 311 µM | >204 | > 15 | 6.65 µM | 62.3 µM | 62.3 µM | 4.57 µM | > 100 µM | > 100 µM | 62.3 µM | –
Nc1nc2c(ncn2COCCO)c(=O)[nH]1 [ACYCLOVIR] | – | – | – | – | – | – | – | – | – | > 444 µM | – | – | – | 3.02 µM | 20.7 µM | – | – | – | – | > 444 µM
CCCCCOC(=O)C[C@H](NP(=O)(CO[C@@H](CF)Cn1cc(C)c(=O)[nH]c1=O)Oc1ccccc1)C(=O)OCCCCC (stereo partly drawn) | – | – | – | – | – | 1 | > 31.9 µM | 47 µM | > 100 µM | 31.9 µM | <1 | 1 | > 100 µM | 31.9 µM | 12.7 µM | > 100 µM | 34.2 µM | > 100 µM | > 31.9 µM | –
O=c1[nH]c(=O)n([C@H]2C[C@H](O)[C@@H](CO)O2)cc1/C=C/Br [BRIVUDINE] | – | – | – | – | – | – | – | – | – | > 300 µM | – | – | – | 0.055 µM | 5.21 µM | – | – | – | – | > 300 µM
Nc1ccn(C[C@@H](CF)OCP(=O)(O)O)c(=O)n1 | – | – | – | – | – | > 2 | 143 µM | > 100 µM | > 100 µM | > 356 µM | 1 | > 1 | 68.5 µM | 71.1 µM | 71.1 µM | 41.9 µM | > 100 µM | > 100 µM | 27.1 µM | > 356 µM
Nc1nc2c(ncn2COC(CO)CO)c(=O)[nH]1 [GANCICLOVIR] | – | – | – | – | – | – | – | – | – | > 391 µM | – | – | – | – | – | – | – | – | 16.5 µM | > 391 µM
Nc1ncnc2c1ncn2C[C@H](CF)OCP(=O)(O)O | 8 | 4.04 µM | 93.9 µM | 11.9 µM | 23 | > 3 | > 328 µM | 11.2 µM | > 100 µM | > 328 µM | >9 | > 3 | 30.7 µM | 172 µM | > 328 µM | 29.2 µM | > 100 µM | > 100 µM | > 328 µM | –
Nc1ccn(C[C@H](CF)OCP(=O)(O)O)c(=O)n1 | – | – | – | – | – | > 2 | > 356 µM | > 100 µM | > 100 µM | > 356 µM | 1 | 1 | > 100 µM | > 356 µM | > 356 µM | 54.1 µM | > 100 µM | > 100 µM | > 356 µM | –
Cc1cn(C[C@H](CF)OCP(=O)(O)O)c(=O)[nH]c1=O | – | – | – | – | – | > 2 | > 338 µM | > 100 µM | > 100 µM | > 338 µM | 1 | 1 | > 100 µM | > 338 µM | > 338 µM | 54.8 µM | > 100 µM | > 100 µM | > 338 µM | –
CCCCCOC(=O)C[C@H](NP(=O)(CO[C@H](CF)Cn1ccc(N)nc1=O)Oc1ccccc1)C(=O)OCCCCC (stereo partly drawn) | – | – | – | – | – | < 1 | 0.76 µM | 41.9 µM | > 100 µM | 163 µM | 1 | < 1 | > 69 µM | 3.15 µM | 1.32 µM | > 69 µM | 46.3 µM | 69 µM | 2.02 µM | 74.7 µM
